Consider 43 compounds from the M2OR odorant receptor database.

What all share (conditions): stereoisomer not certain
One assay addresses T1, UniProt A2ATE5.
T1 sequence (whole entry): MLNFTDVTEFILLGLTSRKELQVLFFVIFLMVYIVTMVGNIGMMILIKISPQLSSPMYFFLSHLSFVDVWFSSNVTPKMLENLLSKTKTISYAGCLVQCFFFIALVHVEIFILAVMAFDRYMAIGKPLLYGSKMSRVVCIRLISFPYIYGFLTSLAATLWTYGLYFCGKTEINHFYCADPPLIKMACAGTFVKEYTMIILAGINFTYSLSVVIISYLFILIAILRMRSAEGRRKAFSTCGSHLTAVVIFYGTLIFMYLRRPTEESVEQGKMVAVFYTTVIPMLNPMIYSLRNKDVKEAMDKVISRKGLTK
A digest of the protocol: (§1)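 Assay methods differ from source to source, frequently being transient luciferase assays in mammalian cell lines. For each receptor–molecule pair, the label responsive (active) applies when the original authors judged the measured signal statistically different from baseline, and non-responsive (inactive) applies otherwise.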

The next assay addresses T2, UniProt A2AVB0.
T2 sequence (whole entry): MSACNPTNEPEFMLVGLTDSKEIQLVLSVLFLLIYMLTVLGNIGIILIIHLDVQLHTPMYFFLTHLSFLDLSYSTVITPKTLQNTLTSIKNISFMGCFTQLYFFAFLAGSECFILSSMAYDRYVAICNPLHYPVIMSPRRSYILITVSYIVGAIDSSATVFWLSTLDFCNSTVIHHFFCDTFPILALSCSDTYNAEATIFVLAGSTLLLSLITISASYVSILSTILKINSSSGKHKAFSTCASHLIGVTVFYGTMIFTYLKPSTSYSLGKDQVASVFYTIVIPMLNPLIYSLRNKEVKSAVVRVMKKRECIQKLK
A digest of the protocol: as §1

Another assay concerns the target T3, UniProt E9PVX1.
T3 sequence (whole entry): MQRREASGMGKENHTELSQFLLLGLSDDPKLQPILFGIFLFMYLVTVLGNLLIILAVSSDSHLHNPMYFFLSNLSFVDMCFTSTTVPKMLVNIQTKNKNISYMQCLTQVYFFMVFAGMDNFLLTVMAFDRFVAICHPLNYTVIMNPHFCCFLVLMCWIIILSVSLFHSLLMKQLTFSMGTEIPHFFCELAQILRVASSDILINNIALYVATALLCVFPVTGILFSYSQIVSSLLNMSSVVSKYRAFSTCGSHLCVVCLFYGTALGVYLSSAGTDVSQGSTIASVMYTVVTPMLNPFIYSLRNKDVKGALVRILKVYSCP
A digest of the protocol:
as §1

The target in a further assay is T4, UniProt E1BM68.
T4 sequence (whole entry): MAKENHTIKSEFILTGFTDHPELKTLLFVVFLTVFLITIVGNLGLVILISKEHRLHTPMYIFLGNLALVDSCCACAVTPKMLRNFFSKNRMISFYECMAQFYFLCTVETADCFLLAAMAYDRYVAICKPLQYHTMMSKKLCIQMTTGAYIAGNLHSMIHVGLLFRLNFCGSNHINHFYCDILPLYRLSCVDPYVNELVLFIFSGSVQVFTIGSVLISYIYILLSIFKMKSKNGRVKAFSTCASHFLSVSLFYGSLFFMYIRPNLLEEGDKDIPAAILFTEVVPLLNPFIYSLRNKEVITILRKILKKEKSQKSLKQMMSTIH
A digest of the protocol: as §1

In the next assay the target is T5, UniProt E9PX47.
T5 sequence (whole entry): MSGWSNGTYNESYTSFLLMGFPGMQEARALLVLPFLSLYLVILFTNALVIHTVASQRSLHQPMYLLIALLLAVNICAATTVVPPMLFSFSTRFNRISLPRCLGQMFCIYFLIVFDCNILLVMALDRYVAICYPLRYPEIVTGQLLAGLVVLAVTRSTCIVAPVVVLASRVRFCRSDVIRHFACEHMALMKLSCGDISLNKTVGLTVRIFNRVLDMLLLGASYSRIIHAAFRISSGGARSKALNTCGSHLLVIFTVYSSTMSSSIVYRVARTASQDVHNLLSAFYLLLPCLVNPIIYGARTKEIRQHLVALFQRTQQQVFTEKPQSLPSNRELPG
The gist of the method: as §1

A further assay addresses T6, UniProt A2AVB5.
T6 sequence (whole entry): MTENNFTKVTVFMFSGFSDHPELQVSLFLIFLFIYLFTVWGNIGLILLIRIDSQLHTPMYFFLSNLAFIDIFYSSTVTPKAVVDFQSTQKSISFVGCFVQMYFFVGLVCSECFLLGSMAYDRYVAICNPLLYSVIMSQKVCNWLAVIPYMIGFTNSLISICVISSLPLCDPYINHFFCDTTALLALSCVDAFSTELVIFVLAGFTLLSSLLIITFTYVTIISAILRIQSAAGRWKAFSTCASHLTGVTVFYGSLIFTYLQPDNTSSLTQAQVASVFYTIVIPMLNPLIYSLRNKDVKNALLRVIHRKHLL
The gist of the method: as §1

A further assay addresses T7, UniProt B2RVX8.
T7 sequence (whole entry): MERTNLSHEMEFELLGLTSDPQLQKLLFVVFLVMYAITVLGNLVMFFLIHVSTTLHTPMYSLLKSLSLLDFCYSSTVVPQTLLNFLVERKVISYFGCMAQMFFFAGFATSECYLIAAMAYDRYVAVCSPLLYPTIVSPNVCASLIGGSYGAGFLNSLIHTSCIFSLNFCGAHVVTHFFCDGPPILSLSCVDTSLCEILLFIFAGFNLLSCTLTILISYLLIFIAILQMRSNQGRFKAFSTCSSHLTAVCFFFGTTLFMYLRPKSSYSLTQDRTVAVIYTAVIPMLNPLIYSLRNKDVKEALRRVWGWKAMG
The gist of the method:
as §1

Regarding `C=C1C2CCC(C2)C1(C)C` (centres undefined), the “odorant receptor agonist call” value in the assay with UniProt A2ATE5, with UniProt A2AVB0 and with UniProt E9PVX1 was “inactive” throughout.
As to `C=CC(C)=CCC=C(C)CCC=C(C)C`, the “odorant receptor agonist call” value with UniProt A2ATE5, with UniProt A2AVB0 and with UniProt E9PVX1 was “inactive” throughout.
For `C=CC(=C)CCC=C(C)CCC=C(C)C`, the “odorant receptor agonist call” value in the assay with UniProt A2ATE5, with UniProt A2AVB0 and in the assay with UniProt E9PVX1 was “inactive” each time.
For `Cc1ccc(OC(=O)C(C)C)cc1`, the “odorant receptor agonist call” value with UniProt A2ATE5, with UniProt A2AVB0 and in the assay with UniProt E9PVX1 was “inactive” in each case.
For `CCCCCCC(C=O)=Cc1ccccc1`, the “odorant receptor agonist call” value with UniProt A2ATE5, with UniProt A2AVB0 and with UniProt E9PVX1 was “inactive” in each case.
Turning to `Cc1cnc(C)cn1`, in the assay with UniProt E1BM68, the “odorant receptor agonist call” value is “active”.
With `CCCCOC(=O)CCC`, the “odorant receptor agonist call” value in the assay with UniProt E9PX47 is “inactive”.
As for `CCc1nccnc1C`, the “odorant receptor agonist call” value with UniProt E1BM68 is “active”.
Consider `C=C(C)C1CCC(C)C(O)C1` (centres undefined), for which the “odorant receptor agonist call” value with UniProt A2ATE5, with UniProt A2AVB0 and with UniProt E9PVX1 was “inactive” throughout.
On to `CCc1nccnc1OC`, for which, in the assay with UniProt E1BM68, the “odorant receptor agonist call” value is “active”.
With `C=CC(=O)CCCCC`, the “odorant receptor agonist call” value in the assay with UniProt A2ATE5, in the assay with UniProt A2AVB0 and with UniProt E9PVX1 was “inactive” throughout.
`CCCCCCCCCCOC(C)=O`: the “odorant receptor agonist call” value with UniProt A2ATE5, with UniProt A2AVB0 and in the assay with UniProt E9PVX1 was “inactive” each time.
Turning to `CCC(C(=O)O)c1ccccc1` (centres undefined), the “odorant receptor agonist call” value with UniProt A2AVB5 and with UniProt B2RVX8 was “inactive” each time.
In the case of `CCc1cnc(C)c(C)n1`, the “odorant receptor agonist call” value with UniProt E1BM68 was “inactive”.
Regarding `CCCCCCCC(=O)[O-].[H+]`, the “odorant receptor agonist call” value in the assay with UniProt A2AVB5, with UniProt B2RVX8 and with UniProt E9PX47 was “inactive” in each case.
For the compound `CCC=CCCC=CC=O`, the “odorant receptor agonist call” value with UniProt A2ATE5, with UniProt A2AVB0 and in the assay with UniProt E9PVX1 was “inactive” each time.
Regarding `Cc1nccnc1C`, the “odorant receptor agonist call” value with UniProt E1BM68 is “active”.
As to `CCCCOC(=O)C(C)OC(=O)CCC` (centres undefined), the “odorant receptor agonist call” value with UniProt A2AVB5 and in the assay with UniProt B2RVX8 was “inactive” each time.
In the case of `Cc1ccc2c(c1)OCC(=O)CO2`, the “odorant receptor agonist call” value with UniProt A2ATE5, in the assay with UniProt A2AVB0 and with UniProt E9PVX1 was “inactive” each time.
With `CC1=NC(C)C(C)S1` (centres undefined), the “odorant receptor agonist call” value in the assay with UniProt E1BM68 was “active”.
Regarding `CCCCCC=CCCC=O`, the “odorant receptor agonist call” value in the assay with UniProt A2ATE5, with UniProt A2AVB0 and with UniProt E9PVX1 was “inactive” in each case.
Turning to `CC1CCc2nccnc21` (centres undefined), the “odorant receptor agonist call” value in the assay with UniProt E1BM68 is “active”.
As for `CCCCC=O`, the “odorant receptor agonist call” value with UniProt A2ATE5, with UniProt A2AVB0, with UniProt E9PVX1 and with UniProt E9PX47 was “inactive” in each case.
`CCCCCO`: the “odorant receptor agonist call” value in the assay with UniProt A2AVB5 and with UniProt B2RVX8 was “inactive” throughout.
With `CC(=O)c1nccnc1C`, the “odorant receptor agonist call” value with UniProt E1BM68 is “active”.
Take `Cc1cnc(C)c(C)n1`: the “odorant receptor agonist call” value with UniProt E1BM68 was “active”.
Same read-out and setting: under `C=Cc1cnccn1` stands “active”.
Turning to `CCC(C)O` (centres undefined), the “odorant receptor agonist call” value with UniProt A2ATE5, in the assay with UniProt A2AVB0 and in the assay with UniProt E9PVX1 was “inactive” in each case.
As to `CCCCCC(=Cc1ccccc1)C(OC)OC`, the “odorant receptor agonist call” value with UniProt A2ATE5, in the assay with UniProt A2AVB0 and with UniProt E9PVX1 was “inactive” each time.
Turning to `CC(=O)c1cnccn1`, the “odorant receptor agonist call” value in the assay with UniProt E1BM68 is “active”.
Still for that read-out and setting: under `COc1nccnc1CC(C)C` stands “active”; under `COC1=C(C)OC(C)C1=O` (centres undefined), “inactive”.
`O=C([O-])CCCCCCCC(=O)[O-].[H+].[H+]`: the “odorant receptor agonist call” value in the assay with UniProt A2ATE5, with UniProt A2AVB0 and in the assay with UniProt E9PVX1 was “inactive” in each case. Besides, the “odorant receptor agonist call” value with UniProt E9PX47 was “active”.
`CCCCCOC(=O)CC`: the “odorant receptor agonist call” value with UniProt A2ATE5, with UniProt A2AVB0 and in the assay with UniProt E9PVX1 was “inactive” each time.
As for `CCCO`, the “odorant receptor agonist call” value in the assay with UniProt A2ATE5, with UniProt A2AVB0 and with UniProt E9PVX1 was “inactive” throughout.
With `C1CCOCC1`, the “odorant receptor agonist call” value with UniProt A2ATE5, in the assay with UniProt A2AVB0 and with UniProt E9PVX1 was “inactive” each time.
On to `Cc1cnccn1`, for which the “odorant receptor agonist call” value with UniProt E1BM68 is “active”.
For `CCCC(C)=O`, the “odorant receptor agonist call” value with UniProt A2AVB5, with UniProt B2RVX8 and with UniProt E9PX47 was “inactive” each time.
Turning to `CCc1nccnc1C(C)=O`, the “odorant receptor agonist call” value with UniProt E1BM68 was “active”.
Turning to `CCCCCCC(=O)[O-].[H+]`, the “odorant receptor agonist call” value in the assay with UniProt A2AVB5, in the assay with UniProt B2RVX8 and in the assay with UniProt E9PX47 was “inactive” in each case.
`C1CCOC1`: the “odorant receptor agonist call” value with UniProt A2ATE5, with UniProt A2AVB0 and with UniProt E9PVX1 was “inactive” in each case.
In the case of `Cc1cncc(C)n1`, the “odorant receptor agonist call” value with UniProt E1BM68 is “active”.
For the compound `O=C(OCc1ccccc1)c1ccccc1O`, the “odorant receptor agonist call” value with UniProt A2ATE5, with UniProt A2AVB0 and with UniProt E9PVX1 was “inactive” each time.
